In ChEMBL document CHEMBL4689842, “EUbOPEN Chemogenomics Library wave 1” (2021):

Test system: HEK-293T
Assay: Multiplex assay against HEK293T;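 as to Population Tubulin-Different-Phenotype (%): share of the cells with healthy nuclei that show this phenotype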
Format: toxicity, cell-based
Conditions: human
In short: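 At seeding, live cells were stained with Hoechst33342, BioTracker Green Microtubule Cytoskeleton Dye, MitoTracker Red and Annexin V Alexa Fluor 680. After compound addition they were imaged on a CQ1 microscope at 37°C and 5% CO2, and CellPathfinder machine-learning gating sorted them into Hoechst high-intensity objects or normal cells, with normal cells further split into healthy, pyknosed or fragmented nuclei and pyknosed cells into mitotic or apoptotic. Tubulin, mitochondrial-mass and membrane-permeability phenotypes are given as per cents of cells with healthy nuclei.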

[1] = 12 h, 1 µM, compound concentration 1 uM, replicate 1
[2] = 12 h, 1 µM, compound concentration 1 uM, replicate 2
[3] = 12 h, 10 µM, compound concentration 10 uM, replicate 1
[4] = 12 h, 10 µM, compound concentration 10 uM, replicate 2
[5] = 24 h, 1 µM, compound concentration 1 uM, replicate 1
[6] = 24 h, 1 µM, compound concentration 1 uM, replicate 2
[7] = 24 h, 10 µM, compound concentration 10 uM, replicate 1
[8] = 24 h, 10 µM, compound concentration 10 uM, replicate 2
[9] = 48 h, 1 µM, compound concentration 1 uM, replicate 1
[10] = 48 h, 1 µM, compound concentration 1 uM, replicate 2
[11] = 48 h, 10 µM, compound concentration 10 uM, replicate 1
[12] = 48 h, 10 µM, compound concentration 10 uM, replicate 2

Q: Which “Population Apoptotic (%)” value [1] does the source give for Cn1cc(-c2[nH]c3cc(NC(=O)[C@H](N)C4CCCCC4)cc4c3c2C=NNC4=O)cn1 here?
A: 40%

Q: What about the “Population Fragmented Nuclei (%)” value [1] of the same compound?
A: 10%

Q: What about the “Population Healthy Nuclei (%)” value [1] of the same compound?
A: 26%

Q: And the “Population Hoechst High Intensity Objects (%)” value [1]?
A: 14%

Q: What about the “Population Membrane Permeable-Phenotype (%)” value [1] of the same compound?
A: 10%

Q: And the “Population Mitochondria Different-Phenotype (%)” value [1]?
A: 71%

Q: What about the “Population Mitotic Cells (%)” value [1] of the same compound?
A: 60%

Q: And the “Population Normal (%)” value [1]?
A: 85%

Q: What about the “Population Pyknosed Nuclei (%)” value [1] of the same compound?
A: 62%

Q: What about the “Population Tubulin-Different-Phenotype (%)” value [1] of the same compound?
A: 42%

Q: And the “Total Cell Count” value [1]?
A: 344

Q: What about the “Population Apoptotic (%)” value [2] of the same compound?
A: 17%

Q: What about the “Population Fragmented Nuclei (%)” value [2] of the same compound?
A: 6%

Q: And the “Population Healthy Nuclei (%)” value [2]?
A: 28%

Q: What about the “Population Hoechst High Intensity Objects (%)” value [2] of the same compound?
A: 6%

Q: What about the “Population Membrane Permeable-Phenotype (%)” value [2] of the same compound?
A: 11%

Q: And the “Population Mitochondria Different-Phenotype (%)” value [2]?
A: 7%

Q: What about the “Population Mitotic Cells (%)” value [2] of the same compound?
A: 82%

Q: And the “Population Normal (%)” value [2]?
A: 93%

Q: What about the “Population Pyknosed Nuclei (%)” value [2] of the same compound?
A: 65%

Q: And the “Population Tubulin-Different-Phenotype (%)” value [2]?
A: 25%

Q: What about the “Total Cell Count” value [2] of the same compound?
A: 259

Q: What about the “Population Apoptotic (%)” value [3] of the same compound?
A: 64%

Q: And the “Population Fragmented Nuclei (%)” value [3]?
A: 15%

Q: What about the “Population Healthy Nuclei (%)” value [3] of the same compound?
A: 24%

Q: And the “Population Hoechst High Intensity Objects (%)” value [3]?
A: 17%

Q: And the “Population Membrane Permeable-Phenotype (%)” value [3]?
A: 10%

Q: And the “Population Mitochondria Different-Phenotype (%)” value [3]?
A: 82%

Q: What about the “Population Mitotic Cells (%)” value [3] of the same compound?
A: 35%

Q: What about the “Population Normal (%)” value [3] of the same compound?
A: 82%

Q: What about the “Population Pyknosed Nuclei (%)” value [3] of the same compound?
A: 60%

Q: What about the “Population Tubulin-Different-Phenotype (%)” value [3] of the same compound?
A: 62%

Q: What about the “Total Cell Count” value [3] of the same compound?
A: 329

Q: And the “Population Apoptotic (%)” value [4]?
A: 42%

Q: And the “Population Fragmented Nuclei (%)” value [4]?
A: 6%

Q: What about the “Population Healthy Nuclei (%)” value [4] of the same compound?
A: 17%

Q: What about the “Population Hoechst High Intensity Objects (%)” value [4] of the same compound?
A: 6%

Q: What about the “Population Membrane Permeable-Phenotype (%)” value [4] of the same compound?
A: 6%

Q: And the “Population Mitochondria Different-Phenotype (%)” value [4]?
A: 46%

Q: What about the “Population Mitotic Cells (%)” value [4] of the same compound?
A: 57%

Q: And the “Population Normal (%)” value [4]?
A: 93%

Q: And the “Population Pyknosed Nuclei (%)” value [4]?
A: 75%

Q: And the “Population Tubulin-Different-Phenotype (%)” value [4]?
A: 66%

Q: And the “Total Cell Count” value [4]?
A: 180

Q: What about the “Population Apoptotic (%)” value [5] of the same compound?
A: 41%

Q: And the “Population Fragmented Nuclei (%)” value [5]?
A: 13%

Q: What about the “Population Healthy Nuclei (%)” value [5] of the same compound?
A: 20%

Q: And the “Population Hoechst High Intensity Objects (%)” value [5]?
A: 19%

Q: And the “Population Membrane Permeable-Phenotype (%)” value [5]?
A: 5%

Q: And the “Population Mitochondria Different-Phenotype (%)” value [5]?
A: 62%

Q: And the “Population Mitotic Cells (%)” value [5]?
A: 58%

Q: And the “Population Normal (%)” value [5]?
A: 80%

Q: And the “Population Pyknosed Nuclei (%)” value [5]?
A: 65%

Q: And the “Population Tubulin-Different-Phenotype (%)” value [5]?
A: 68%

Q: What about the “Total Cell Count” value [5] of the same compound?
A: 330

Q: What about the “Population Apoptotic (%)” value [6] of the same compound?
A: 40%

Q: What about the “Population Fragmented Nuclei (%)” value [6] of the same compound?
A: 6%

Q: And the “Population Healthy Nuclei (%)” value [6]?
A: 26%

Q: What about the “Population Hoechst High Intensity Objects (%)” value [6] of the same compound?
A: 9%

Q: And the “Population Membrane Permeable-Phenotype (%)” value [6]?
A: 14%

Q: What about the “Population Mitochondria Different-Phenotype (%)” value [6] of the same compound?
A: 19%

Q: What about the “Population Mitotic Cells (%)” value [6] of the same compound?
A: 59%

Q: And the “Population Normal (%)” value [6]?
A: 90%

Q: What about the “Population Pyknosed Nuclei (%)” value [6] of the same compound?
A: 67%

Q: And the “Population Tubulin-Different-Phenotype (%)” value [6]?
A: 53%

Q: And the “Total Cell Count” value [6]?
A: 263

Q: What about the “Population Apoptotic (%)” value [7] of the same compound?
A: 74%

Q: What about the “Population Fragmented Nuclei (%)” value [7] of the same compound?
A: 17%

Q: And the “Population Healthy Nuclei (%)” value [7]?
A: 13%

Q: And the “Population Hoechst High Intensity Objects (%)” value [7]?
A: 17%

Q: And the “Population Membrane Permeable-Phenotype (%)” value [7]?
A: 14%

Q: And the “Population Mitochondria Different-Phenotype (%)” value [7]?
A: 97%

Q: And the “Population Mitotic Cells (%)” value [7]?
A: 25%

Q: What about the “Population Normal (%)” value [7] of the same compound?
A: 82%

Q: What about the “Population Pyknosed Nuclei (%)” value [7] of the same compound?
A: 69%

Q: What about the “Population Tubulin-Different-Phenotype (%)” value [7] of the same compound?
A: 82%

Q: What about the “Total Cell Count” value [7] of the same compound?
A: 311

Q: And the “Population Apoptotic (%)” value [8]?
A: 72%

Q: And the “Population Fragmented Nuclei (%)” value [8]?
A: 6%

Q: What about the “Population Healthy Nuclei (%)” value [8] of the same compound?
A: 6%

Q: And the “Population Hoechst High Intensity Objects (%)” value [8]?
A: 12%

Q: What about the “Population Membrane Permeable-Phenotype (%)” value [8] of the same compound?
A: 0%

Q: And the “Population Mitochondria Different-Phenotype (%)” value [8]?
A: 70%

Q: What about the “Population Mitotic Cells (%)” value [8] of the same compound?
A: 27%

Q: And the “Population Normal (%)” value [8]?
A: 87%

Q: And the “Population Pyknosed Nuclei (%)” value [8]?
A: 86%

Q: And the “Population Tubulin-Different-Phenotype (%)” value [8]?
A: 70%

Q: And the “Total Cell Count” value [8]?
A: 175

Q: What about the “Population Apoptotic (%)” value [9] of the same compound?
A: 36%

Q: And the “Population Fragmented Nuclei (%)” value [9]?
A: 22%

Q: What about the “Population Healthy Nuclei (%)” value [9] of the same compound?
A: 5%

Q: And the “Population Hoechst High Intensity Objects (%)” value [9]?
A: 23%

Q: What about the “Population Membrane Permeable-Phenotype (%)” value [9] of the same compound?
A: 6%

Q: What about the “Population Mitochondria Different-Phenotype (%)” value [9] of the same compound?
A: 46%

Q: What about the “Population Mitotic Cells (%)” value [9] of the same compound?
A: 63%

Q: What about the “Population Normal (%)” value [9] of the same compound?
A: 76%

Q: What about the “Population Pyknosed Nuclei (%)” value [9] of the same compound?
A: 71%

Q: And the “Population Tubulin-Different-Phenotype (%)” value [9]?
A: 60%

Q: And the “Total Cell Count” value [9]?
A: 373

Q: What about the “Population Apoptotic (%)” value [10] of the same compound?
A: 52%

Q: And the “Population Fragmented Nuclei (%)” value [10]?
A: 10%

Q: And the “Population Healthy Nuclei (%)” value [10]?
A: 14%

Q: What about the “Population Hoechst High Intensity Objects (%)” value [10] of the same compound?
A: 17%

Q: And the “Population Membrane Permeable-Phenotype (%)” value [10]?
A: 17%

Q: What about the “Population Mitochondria Different-Phenotype (%)” value [10] of the same compound?
A: 20%

Q: And the “Population Mitotic Cells (%)” value [10]?
A: 47%

Q: What about the “Population Normal (%)” value [10] of the same compound?
A: 82%

Q: What about the “Population Pyknosed Nuclei (%)” value [10] of the same compound?
A: 75%

Q: And the “Population Tubulin-Different-Phenotype (%)” value [10]?
A: 64%

Q: What about the “Total Cell Count” value [10] of the same compound?
A: 278

Q: What about the “Population Apoptotic (%)” value [11] of the same compound?
A: 72%

Q: What about the “Population Fragmented Nuclei (%)” value [11] of the same compound?
A: 20%

Q: And the “Population Healthy Nuclei (%)” value [11]?
A: 3%

Q: And the “Population Hoechst High Intensity Objects (%)” value [11]?
A: 20%

Q: And the “Population Membrane Permeable-Phenotype (%)” value [11]?
A: 11%

Q: And the “Population Mitochondria Different-Phenotype (%)” value [11]?
A: 77%

Q: And the “Population Mitotic Cells (%)” value [11]?
A: 27%

Q: And the “Population Normal (%)” value [11]?
A: 79%

Q: What about the “Population Pyknosed Nuclei (%)” value [11] of the same compound?
A: 76%

Q: What about the “Population Tubulin-Different-Phenotype (%)” value [11] of the same compound?
A: 66%

Q: What about the “Total Cell Count” value [11] of the same compound?
A: 331

Q: What about the “Population Apoptotic (%)” value [12] of the same compound?
A: 89%

Q: What about the “Population Fragmented Nuclei (%)” value [12] of the same compound?
A: 5%

Q: What about the “Population Healthy Nuclei (%)” value [12] of the same compound?
A: 1%

Q: What about the “Population Hoechst High Intensity Objects (%)” value [12] of the same compound?
A: 15%

Q: And the “Population Membrane Permeable-Phenotype (%)” value [12]?
A: 0%

Q: What about the “Population Mitochondria Different-Phenotype (%)” value [12] of the same compound?
A: 66%

Q: What about the “Population Mitotic Cells (%)” value [12] of the same compound?
A: 10%

Q: What about the “Population Normal (%)” value [12] of the same compound?
A: 84%

Q: And the “Population Pyknosed Nuclei (%)” value [12]?
A: 92%

Q: What about the “Total Cell Count” value [12] of the same compound?
A: 179
